From ChEMBL document CHEMBL1142626, “Insecticidal and mutagenic evaluation of two annonaceous acetogenins” (J Nat Prod, 2000) come the findings set out here.

The test system of data set [1] is Salmonella typhimurium. Kind of data set: Mutagenic activity in Salmonella Typhimurium TA102 assessed as number of revertants at 0.01 ug/plate in absence of Wistar rat S9 liver homogenate. In kind it is toxicity, organism-based. The note with it: salmonella enterica subsp. enterica serovar typhimurium. In outline:
(§1)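 Salmonella/microsome plate test, with or without S9 from livers of male Wistar rats (~200 g). Strain markers and spontaneous revertant counts were routinely verified. Revertants are reported as mean ± standard error of triplicate plates. Strain-specific positive controls were used, with 2-aminoanthracene for all strains when S9 was present.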

The test system of data set [2] is Salmonella typhimurium. Kind of data set: Mutagenic activity in Salmonella Typhimurium TA100 assessed as number of revertants at 1 ug/plate in presence of Wistar rat S9 liver homogenate. The settings on record: salmonella enterica subsp. enterica serovar typhimurium. Type of data set: toxicity, organism-based, Liver S9 fraction. The procedure, abridged: as §1
Data set [3] concerns Salmonella typhimurium. As to the kind of experiment: Mutagenic activity in Salmonella Typhimurium TA100 assessed as number of revertants at 50 ug/plate in absence of Wistar rat S9 liver homogenate. In kind it is toxicity, organism-based. The settings on record: salmonella enterica subsp. enterica serovar typhimurium. The procedure, abridged:
as §1

In data set [4] the test system is Salmonella typhimurium. Kind of data set: Mutagenic activity in Salmonella Typhimurium TA100 assessed as number of revertants at 0.1 ug/plate in absence of Wistar rat S9 liver homogenate. Type of data set: toxicity, organism-based. The settings on record: salmonella enterica subsp. enterica serovar typhimurium. In outline:
as §1

Data set [5] concerns Salmonella typhimurium. As to the kind of experiment: Mutagenic activity in Salmonella Typhimurium TA98 assessed as number of revertants at 20 ug/plate in presence of Wistar rat S9 liver homogenate. The settings on record: salmonella enterica subsp. enterica serovar typhimurium. Type of data set: toxicity, organism-based, Liver S9 fraction. The procedure, abridged: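 Salmonella/microsome plate test (Ames) in strain TA98, with genetic markers and spontaneous revertant counts verified routinely. Run with and without S9 mix, the S9 being liver postmitochondrial supernatant from male Wistar rats of about 200 g. Doses ran from 0.01 to 100 µg/plate. Revertants are the mean of triplicate plates with standard error. Positive controls were 0.5 µg 4-nitroquinoline-N-oxide without S9 and 15 µg 2-aminoanthracene with S9.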

Data set [6] deals with Salmonella typhimurium. As to the kind of experiment: Mutagenic activity in Salmonella Typhimurium TA102 assessed as number of revertants at 100 ug/plate in presence of Wistar rat S9 liver homogenate. Type of data set: toxicity, organism-based, Liver S9 fraction. The settings on record: salmonella enterica subsp. enterica serovar typhimurium. In outline:
as §1

Data set [7] relates to Salmonella typhimurium. As to the kind of experiment: Mutagenic activity in Salmonella Typhimurium TA98 assessed as number of revertants at 10 ug/plate in presence of Wistar rat S9 liver homogenate. Type of data set: toxicity, organism-based, Liver S9 fraction. The settings on record: salmonella enterica subsp. enterica serovar typhimurium. The procedure, abridged: as §1

The subject of data set [8] is Salmonella typhimurium. As to the kind of experiment: Mutagenic activity in Salmonella Typhimurium TA100 assessed as number of revertants at 100 ug/plate in absence of Wistar rat S9 liver homogenate. The note with it: salmonella enterica subsp. enterica serovar typhimurium. Type of data set: toxicity, organism-based. In outline: as §1
For data set [9], the system named is Salmonella typhimurium. Kind of data set: Mutagenic activity in Salmonella Typhimurium TA102 assessed as number of revertants at 20 ug/plate in presence of Wistar rat S9 liver homogenate. The settings on record: salmonella enterica subsp. enterica serovar typhimurium. Type of data set: toxicity, organism-based, Liver S9 fraction. In outline:
as §1

In data set [10] the test system is Leptinotarsa decemlineata. Kind of data set: Antifeedant effect against Leptinotarsa decemlineata assessed as feeding reduction. Type of data set: functional, organism-based. The procedure, abridged: (§2)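 Choice test on leaf disks using adult L. decemlineata or newly emerged fifth-instar S. littoralis larvae. Five to 10 plates per treatment, three insects each. Uneaten leaf-disk area was measured by scanner. %FR = [1 − (treatment/control consumption)] × 100 per arena. Where FR exceeded 50%, EC50 was taken from linear regression of %FR on log dose.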

The test system of data set [11] is Salmonella typhimurium. Kind of data set: Bactericidal activity against Salmonella Typhimurium TA100 assessed as viability after 24 hrs in absence of Wistar rat S9 liver homogenate. In kind it is functional, organism-based. The note with it: Salmonella enterica subsp. enterica serovar Typhimurium. In outline: (§3)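 Viability assay: test solution or DMSO was mixed with diluted overnight culture and phosphate buffer (no S9) in top agar with histidine/biotin. The mixture was spread on nutrient agar and incubated 24 h at 37 °C. Colonies were counted to give viable bacteria per mL; positive and negative controls included; triplicate.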

The test system of data set [12] is Salmonella typhimurium. As to the kind of experiment: Bactericidal activity against Salmonella Typhimurium TA98 assessed as viability after 24 hrs in absence of Wistar rat S9 liver homogenate. In kind it is functional, organism-based. The settings on record: Salmonella enterica subsp. enterica serovar Typhimurium. The procedure, abridged: as §3
Data set [13] concerns Salmonella typhimurium. As to the kind of experiment: Bactericidal activity against Salmonella Typhimurium TA102 assessed as viability after 24 hrs in absence of Wistar rat S9 liver homogenate. In kind it is functional, organism-based. The note with it: Salmonella enterica subsp. enterica serovar Typhimurium. In outline:
as §3

Data set [14] relates to Salmonella typhimurium. As to the kind of experiment: Mutagenic activity in Salmonella Typhimurium TA102 assessed as number of revertants at 0.01 ug/plate in presence of Wistar rat S9 liver homogenate. In kind it is toxicity, organism-based, Liver S9 fraction. The note with it: salmonella enterica subsp. enterica serovar typhimurium. The procedure, abridged: as §1
The subject of data set [15] is Leptinotarsa decemlineata. Kind of data set: Antifeedant effect against Leptinotarsa decemlineata assessed as feeding reduction at 100 ug/cm2 relative to control. In kind it is functional. Also on record: scale not given: the % may be the effect or the level left. The procedure, abridged: as §2
The subject of data set [16] is Leptinotarsa decemlineata. As to the kind of experiment: Antifeedant effect against Leptinotarsa decemlineata assessed as feeding reduction at 10 ug/cm2. Type of data set: functional, organism-based. The procedure, abridged:
as §2

In data set [17] the test system is Myzus persicae. Kind of data set: Insecticidal activity against Myzus persicae assessed as increase in mortality at 100 ug/cm2 observed daily for 4 days. In kind it is functional, organism-based. In outline:
(§4)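 No-choice test: 20 boxes, each with five same-age apterous adult M. persicae (100 insects). Nymphs produced in the first 48 h were separated from adults and kept in similarly treated boxes. Both were observed daily for 4 days for mortality. Analysed by contingency tables and LSD test.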

In a further data set the test system is Spodoptera littoralis. As to the kind of experiment: Antifeedant effect against Spodoptera littoralis assessed as feeding reduction at 100 ug/cm2 relative to control. Also on record: scale not given: the % may be the effect or the level left. In kind it is functional. The procedure, abridged: as §2
For data set [18], the system named is Myzus persicae. Kind of data set: Insecticidal activity against Myzus persicae assessed as increase in mortality at 50 ug/cm2 observed daily for 4 days. Type of data set: functional, organism-based. The procedure, abridged:
as §4

As for `CCCCCCCCCCCC[C@@H](O)[C@H]1CC[C@H]([C@H](O)CCCC[C@H](O)CCCCC[C@@H](O)CC2=CC(C)OC2=O)O1` (some centres undefined) [ANNONACIN], the Activity in the data set on Salmonella typhimurium [1] is 328; with Salmonella typhimurium [2], 140; in the data set with Salmonella typhimurium [3], 85; with Salmonella typhimurium [4], 142; in the data set with Salmonella typhimurium [5] it was 26; in the data set on Salmonella typhimurium [6], 437. Besides, the Activity with Salmonella typhimurium [7] was 19; in the data set on Salmonella typhimurium [8], 68; in the data set with Salmonella typhimurium [9], 432; in the data set on Salmonella typhimurium [11], “Non-toxic”; with Salmonella typhimurium [12], “Non-toxic”; in the data set with Salmonella typhimurium [13], “Non-toxic”. The results for the Activity (with Salmonella typhimurium [14]; in data set [15]) were 443 and 93%, respectively. Also, the EC50 in [10] is recorded as 10 microg/cm2.

Consider `CCCCCC[C@H](O)CCC[C@H](O)[C@H]1CC[C@H]([C@H]2CC[C@H]([C@H](O)CCCCCCCCCCCCC3=C[C@H](C)OC3=O)O2)O1` [SQUAMOCIN], for which the Activity is reported as 259 in the data set on Salmonella typhimurium [1]; 138 with Salmonella typhimurium [2]; 39 in the data set on Salmonella typhimurium [3]; 140 in the data set with Salmonella typhimurium [4]; 43 with Salmonella typhimurium [5]; 88 with Salmonella typhimurium [6]. The Activity with Salmonella typhimurium [7] is 41; with Salmonella typhimurium [8] it was 21; in [16], “Toxic”; with Salmonella typhimurium [9], 139; in the data set on Myzus persicae [17] it was “Non-toxic”; with Spodoptera littoralis, <40%. For the same compound, the Activity in the data set with Salmonella typhimurium [14] is 414; in the data set on Myzus persicae [18], “Non-toxic”.
